LEDGF integ inh – blockers of LEDGF/p75-dependent integrase strand transfer – biochemical, TR-FRET, high throughput, primary screen | inhibition, % at 3.7 µM | HIV-1 integrase (with human LEDGF/p75) | TR-FRET IN-LEDGF/p75 DNA integration, Eu/Cy5 | actives 0.64% (n = 370,000);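 active = inhibition above the screen-wide mean plus 3 SD, cut at about 13% in these data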;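 also: signal is the Cy5 over europium emission ratio at 671 and 618 nm; 0% = plate median of compound wells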
MBD2 DNA inh – inhibitors of MBD2 binding to methylated DNA, primary screen, biochemical, TR-FRET, DNA-binding domain, human | inhibition, % at 4.4 µM | MBD2 binding to methylated oligonucleotide | actives 0.31% (n = 370,000) | Methyl-CpG-binding domain protein 2 (Homo sapiens), Q9UBB5 | AID 686964, 2013; in the data active = inhibition above about 13%
UHRF1 MBD2 ctr – UHRF1 methylated DNA binding inhibitors, primary screen, counter-screen for MBD2 inhibitor project, biochemical, TR-FRET, human UHRF1, single concentration; E3 ubiquitin-protein ligase UHRF1 (Homo sapiens), Q96T88; UHRF1 binding to methylated oligo; inhibition, % at 4.4 µM; actives 0.75% (n = 370,000); in the data active = inhibition above about 21%;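 also: UHRF1 SRA domain binding a hemimethylated CpG hairpin DNA probe; 0% = median of test compound wells and 100% = reference inhibitor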
Target sequence (Q96T88 whole entry, looked up, the tested form may be a part): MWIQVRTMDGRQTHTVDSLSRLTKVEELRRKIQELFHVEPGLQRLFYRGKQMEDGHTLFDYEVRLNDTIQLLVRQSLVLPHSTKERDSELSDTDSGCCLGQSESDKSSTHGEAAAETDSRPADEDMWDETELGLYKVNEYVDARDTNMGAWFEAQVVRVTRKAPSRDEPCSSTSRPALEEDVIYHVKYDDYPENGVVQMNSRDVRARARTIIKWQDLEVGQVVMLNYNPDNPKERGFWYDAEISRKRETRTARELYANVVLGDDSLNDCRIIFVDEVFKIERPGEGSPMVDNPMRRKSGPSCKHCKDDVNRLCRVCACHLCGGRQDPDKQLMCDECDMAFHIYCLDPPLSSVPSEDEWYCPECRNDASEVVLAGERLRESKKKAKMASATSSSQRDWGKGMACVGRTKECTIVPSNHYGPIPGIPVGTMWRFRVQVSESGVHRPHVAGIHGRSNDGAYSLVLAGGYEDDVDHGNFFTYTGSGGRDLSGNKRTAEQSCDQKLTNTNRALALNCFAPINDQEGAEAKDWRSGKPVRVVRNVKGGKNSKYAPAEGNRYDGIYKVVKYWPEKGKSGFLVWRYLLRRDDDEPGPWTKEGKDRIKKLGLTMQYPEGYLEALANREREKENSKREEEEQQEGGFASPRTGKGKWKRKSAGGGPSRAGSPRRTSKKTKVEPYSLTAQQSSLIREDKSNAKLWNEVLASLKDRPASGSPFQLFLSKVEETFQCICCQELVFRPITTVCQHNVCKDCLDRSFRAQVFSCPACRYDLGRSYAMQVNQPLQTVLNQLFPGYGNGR
TDP2 inh – human TDP2 enzyme inhibitors, primary screen, biochemical, epi absorbance, recombinant enzyme. Tyrosyl-DNA phosphodiesterase 2 (Homo sapiens), O95551. T5PNP hydrolysis, p-nitrophenol absorbance 415 nm. inhibition, % at 12.8 µM. actives 0.34% (n = 370,000). AID 720702, 2013;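 active = inhibition above the mean of all tested compounds plus 3 SD, set per campaign, cut at about 25% in these data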;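 also: 0% = DMSO with enzyme and 100% = buffer with substrate but no TDP2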
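System: recombinant human TDP2 / Amount: 120 nM TDP2 per well / Also added: 5 mM T5PNP chromogenic substrate / Doses: 12.8 µM single point, 1% DMSO / Incubation: 2 h at 37 °C / Detection: p-Nitrophenol epi absorbance / Evaluation: % inhibition relative to enzyme-containing and enzyme-free wells / Repeats: singlicate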
core dimer inh – inhibitors of HCV core protein dimerization, primary screen, biochemical, TR-FRET, high-throughput; TR-FRET GST/Flag-core106 dimerization, 1536-well; inhibition, % at 5 µM; actives 0.33% (n = 300,000); AID 1899, 2009;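 active = inhibition above the mean of all tested compounds plus 3 SD, set per screening campaign, cut at about 45% in these data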
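Test system: GST/Flag-tagged HCV core106 proteins; Medium: KF-containing HEPES buffer, pH 7.45, DTT, CHAPS, BSA; Times: compound-protein-antibody incubation 4 h at 22.5 °C; Detection: TR-FRET 671 and 617 nm emission; Benchmarks: wells lacking GST-core106 and wells with excess unlabelled core106.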
TDP2 confirm – human TDP2 enzyme inhibitors, retest, confirmation, biochemical, epi absorbance, recombinant enzyme. actives 22% (n = 1,100). absorbance read-out. shares compounds with TDP2 inh. inhibition, % at 12.8 µM; in the data active = inhibition above about 25%;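 also: 0% = vehicle with enzyme and 100% = no enzyme buffer only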
IN multimer act – HIV-1 IN multimer formation enhancers, counter-screen for LEDGF/p75 integration inhibitor project, biochemical, TR-FRET; TR-FRET HIV-1 integrase multimerization; activation, % at 7.7 µM; AID 1053131, 2014; actives 17% (n = 2,000); shares compounds with LEDGF integ inh; in the data active = activation above about 8.9%
TRFRET interf – TR-FRET optical interference artefacts, confirmation, artefact control for LEDGF/p75-dependent integration inhibitor project, biochemical, HIV-1 IN multimerization | 2,000 tested, under 10 active | shares compounds with LEDGF integ inh | TR-FRET optical interference counterscreen | inhibition, % at 7.7 µM;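 active = inhibition above the mean over all tested compounds plus 3 SD, which no compound reached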;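 also: 0% = integrase with antibodies and DMSO and 100% = antibodies without integrase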
LEDGF integ conf – inhibitors of HIV-1 IN-LEDGF/p75 DNA integration, confirmation, biochemical, TR-FRET | shares compounds with LEDGF integ inh | TR-FRET LEDGF/p75-dependent HIV-1 integration | inhibition, % at 3.7 µM | actives 36% (n = 2,000) | AID 1053136, 2014; in the data active = inhibition above about 14%
The depositor's hits bear a star; x = not tested or not shown. Compounds with a hit are over-represented: about 1.8% of the library has one in this group of screens.

SMILES	LEDGF integ inh	MBD2 DNA inh	UHRF1 MBD2 ctr	TDP2 inh	core dimer inh	TDP2 confirm	IN multimer act	TRFRET interf	LEDGF integ conf
Cc1ccc(-c2cc(C(=O)NN=Cc3sccc3C)[nH]n2)cc1C	-5	0	-1	7	x	x	x	x	x
COC(=O)[C@]12C[C@H](CC(=O)NCCC(C)C)C(=O)N(Cc3cccc4ccccc34)C1=C[C@H](C(C)C)O[C@@H]2C1CC1	-2	-4	-3	-3	x	x	x	x	x
S=C(Nc1ccc2nsnc2c1)N1CCCCC1	17*	-5	6	76*	-8	54*	1	-2	5
CC1=NN(c2ccccc2)C(=O)/C1=C/c1cccs1	46*	10	18	71*	-1	22	3	-11	-1
C[n+]1c(-c2ccccc2)cc2c(=Cc3ccc([N+](=O)[O-])cc3)c3ccccc3n21	25*	-10	5	37*	x	46*	7	-25	48*
COc1ccc(OC)c(S(=O)(=O)Oc2ccc(N)c3ccccc23)c1	14*	-10	-4	33*	2	0	4	-15	-1
CCC(C)Nc1nc2c(c(=O)[nH]c(=O)n2C)n1CCOc1ccccc1 (configuration not stated)	3	0	2	-9	-7	x	x	x	x
CC(C)[C@@H](CO)N1Cc2nnn(Cc3ccccc3)c2-c2ccccc2S1(=O)=O	0	-1	1	-6	x	x	x	x	x
NC(=O)C1CCCN(CC(O)COCc2ccc(Cl)cc2)C1 (configuration not stated)	78*	1	-3	28*	-14	2	1	-2	-2
O=C(Cn1nnc(-c2ccc(N3CCOCC3)cc2)n1)c1ccc(F)cc1	-4	4	6	4	x	x	x	x	x
N#CC1=C(N)Oc2c(oc(CO)cc2=O)C1c1ccsc1 (configuration not stated)	2	4	5	4	6	x	x	x	x
COc1cc(NC(C)CCCN)c2ncccc2c1 (configuration not stated)	35*	-12	3	64*	-3	18	2	-8	31*
CN(C1=C(N2CCCCC2)C(=O)c2ccccc2C1=O)c1ccccc1	16*	9	5	35*	-7	2	2	-11	3
O=C(/C=C/c1ccc(O)cc1)c1ccc(NC2=C(N3CCCCC3)C(=O)c3ccccc3C2=O)cc1	15*	-5	9	49*	18	45*	4	-13	30*
CCOC(=O)CC[C@H]1CC[C@]2(CCCN(C(=O)c3cccnc3)C2)O1	1	0	-1	7	x	x	x	x	x
C[n+]1c2cc(N)ccc2cc2ccc(N)cc21	40*	0	-322	29*	x	28*	20*	-70	45*
COc1ccc(Cn2cc(CN3[C@@H](CC(C)C)COc4cccc(F)c4S3(=O)=O)nn2)cc1	-3	4	-2	-10	x	x	x	x	x
O=C(COCc1ccccc1)N1CC[C@H]2[C@H](CCCN2Cc2ccc(F)cc2)C1	0	-1	-2	6	x	x	x	x	x
N#CC1C(=O)Nc2cccnc21 (configuration not stated)	27*	-8	3	66*	x	3	3	-11	5
COC(=O)c1cccc(-c2ccc(C(c3c(C)[nH][nH]c3=O)c3c(C)[nH][nH]c3=O)o2)c1	14*	-2	15	57*	6	32*	0	2	11
Oc1ccccc1CNc1cccc2cccnc12	31*	-19	-8	35*	-7	6	5	-16	0
CCCCC(=Nc1ccc(N)cc1)C1=C(O)C(C(=O)OC)C(C)(C)CC1=O (configuration not stated)	46*	-6	13	60*	-30	17	19*	-67	4
NC(=O)COC(=O)c1c2c(nc3ccccc13)CCCCC2	-1	-5	0	1	6	x	x	x	x
COC(=O)C1CN(Cc2cn(CCC3OCCO3)nn2)CCS(=O)(=O)N1Cc1ccc(Cl)cc1 (configuration not stated)	-1	11	16	1	x	x	x	x	x
CC1OC(Nc2cccc3ccccc23)C(O)C(O)C1O (configuration not stated)	36*	-8	-5	34*	-4	14	3	-13	5
SMILES	LEDGF integ inh	MBD2 DNA inh	UHRF1 MBD2 ctr	TDP2 inh	core dimer inh	TDP2 confirm	IN multimer act	TRFRET interf	LEDGF integ conf
CCOC(=O)CC[C@@H]1CC[C@]2(CCCN(S(=O)(=O)c3ccccc3)C2)O1	-2	1	-2	14	x	x	x	x	x
Cc1sc2ncnc(N(C)Cc3cccs3)c2c1C	0	2	2	-14	2	x	x	x	x
CC(NC(=O)C1CCN(S(=O)(=O)c2cc([N+](=O)[O-])ccc2Cl)CC1)c1ccccc1 (configuration not stated)	1	1	21	2	5	x	x	x	x
CCOc1ccc(-n2c(SCC(=O)c3ccccc3Cl)nnc2-c2ccncc2)cc1	5	-2	0	-4	x	x	x	x	x
Cc1nnc(N/N=C/c2cc([N+](=O)[O-])c(N3CCC(C)CC3)cc2N2CCC(C)CC2)n1N	52*	-6	3	53*	-2	-14	2	-5	-2
CN(C)c1ccc(N/C=C/C(=O)C(C)(C)C)cc1	25*	-1	13	55*	-22	-4	12*	-43	1
N#CCC[C@H]1CC[C@]2(CCCN(Cc3ccc(Br)cc3)C2)O1	-3	-5	-1	6	x	x	x	x	x
CCC(=Nc1ccc(N)cc1)C1=C(O)C(C(=O)OC)C(C)(C)CC1=O (configuration not stated)	32*	-2	21*	55*	-18	17	20*	-72	7
COc1ccc(/C=N/Nc2nnc(C)n2N)cc1OC	48*	3	8	54*	9	-3	0	-1	-14
Cc1nn(-c2cccc(Cl)c2)c2nc(-c3ccco3)cc(C(=O)O)c12	13	1	8	10	10	x	x	x	x
